Fam108B counter – counter-screen for RBBP9 inhibitors: inhibitors of mouse Fam108B; recombinant Fam108B, FP-Rh probe fluorescence polarization; inhibition, % at 9.51 µM; hit rate 0.33% among 300,000; AID 1947;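 active = inhibition above the screen mean inhibition plus 3 SD, computed separately per campaign, cut at about 18% in these data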;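 also: inhibitors lower polarization as less probe binds the enzyme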
PME-1 inh – blocks human protein phosphatase methylesterase 1 | AID 2130 | hit rate 0.53% among 320,000 | Q9Y570 | recombinant PME-1, FP-Rh probe fluorescence polarization | inhibition, % at 5.9 µM;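 active = inhibition above the campaign mean of all compounds plus 3 SD, cut at about 26% in these data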;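 also: competitive labeling of PME-1 active site by serine hydrolase directed probe; 0% = PME-1 with DMSO and 100% = wells lacking PME-1 enzyme; inhibitors block probe labeling so polarization falls and inhibition rises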
RBBP9 inhibitor – human RBBP9 hydrolase inhibition. recombinant RBBP9, FP-Rh probe fluorescence polarization. AID 1515. inhibition, % at 7.94 µM. hit rate 0.2% among 220,000;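 active = inhibition above the campaign mean of all tested compounds plus 3 SD, cut at about 14% in these data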;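 also: plate controls were DMSO wells with RBBP9 for no effect and wells lacking RBBP9 protein for full effect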
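Controls: DMSO-treated enzyme wells and wells lacking RBBP9 | Material: RBBP9 protein | Technique: Fluorescence polarization | Replication: Single well per compound, no replicates | Buffer or medium: Tris-NaCl-Pluronic buffer, pH 8.0 | Timing: 30 min compound preincubation, 45 min probe labeling, 25 °C | Read-out basis: Percent inhibition from mP, scaled between DMSO and no-protein wells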
LYPLA2 inh – counter-screen for PME1 inhibitors: inhibitors of human LYPLA2. recombinant LYPLA2, FP-Rh probe fluorescence polarization. hit rate 0.38% among 320,000. AID 2177. inhibition, % at 5.9 µM;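 active = inhibition above the screen-wide mean plus 3 SD, limit set per campaign, cut at about 26% in these data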;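 also: 0% = LYPLA2 with DMSO and 100% = wells lacking LYPLA2 enzyme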
Target sequence (O95372 whole entry, looked up): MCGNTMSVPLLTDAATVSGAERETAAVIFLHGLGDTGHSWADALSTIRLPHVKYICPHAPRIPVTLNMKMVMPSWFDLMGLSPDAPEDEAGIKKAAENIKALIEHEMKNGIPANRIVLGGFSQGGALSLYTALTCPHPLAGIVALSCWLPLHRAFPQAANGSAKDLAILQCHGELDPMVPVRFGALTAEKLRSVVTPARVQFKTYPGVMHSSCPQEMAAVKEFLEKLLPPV
PAD4 FP inh – blocks human protein arginine deiminase 4 | Q9UM07 | recombinant PAD4, RCA probe fluorescence polarization | inhibition, % at 6.36 µM | hit rate 0.41% among 330,000 | AID 485272;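 active = percent inhibition above a cutoff equal to the mean of all tested compounds plus 3 SD, cut at about 15% in these data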;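 also: 0% = PAD4 with RCA probe and DMSO and 100% = probe without PAD4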
LYPLA1 inh – counter-screen for PME1 inhibitors: inhibitors of human LYPLA1. inhibition, % at 5.9 µM. recombinant LYPLA1, FP-Rh probe fluorescence polarization. O75608. hit rate 0.16% among 320,000;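 active = inhibition above the mean of all tested compounds plus 3 SD, set per campaign, cut at about 14% in these data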;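 also: inhibitors block serine hydrolase probe labeling of LYPLA1 so polarization falls; 0% = enzyme with DMSO and 100% = wells lacking LYPLA1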
Target sequence (O75608 whole entry, looked up): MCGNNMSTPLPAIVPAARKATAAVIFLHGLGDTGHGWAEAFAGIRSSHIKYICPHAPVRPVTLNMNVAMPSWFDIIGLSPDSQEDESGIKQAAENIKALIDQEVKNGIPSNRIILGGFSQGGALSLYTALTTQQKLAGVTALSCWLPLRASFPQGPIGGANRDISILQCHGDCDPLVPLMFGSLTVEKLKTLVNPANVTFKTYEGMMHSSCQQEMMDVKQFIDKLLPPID
Fam108b confirm – confirmation of mouse Fam108b serine hydrolase inhibitors. recombinant Fam108b, FP-Rh probe fluorescence polarization. shares compounds with Fam108B counter. hit rate 44% among 930. inhibition, % at 9.51 µM;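 active = inhibition above a limit from the primary screen, the mean over all compounds plus 3 SD, cut at about 19% in these data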;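 also: 0% = median of active Fam108b wells and 100% = catalytically dead S170A mutant; inhibitors free the probe so polarization falls as inhibition rises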
Fam108b ABPP HTS – inhibits mouse Fam108b in gel-based ABPP | hit rate 44% among 260 | inhibition, % at 20 µM | recombinant Fam108b, fluorophosphonate probe | shares compounds with Fam108B counter; in the data active = inhibition above about 40%
Starred values were filed as active, the others as inactive. Only some compounds are listed: those with a hit (about 1.3% of all), similar ones and a draw of the others.

For CCOC(=O)NN1C(=O)c2ccccc2NC1c1ccc(OC)c(OC)c1 (stereo not drawn) the results were Fam108B counter 2, PME-1 inh 0, RBBP9 inhibitor -7, LYPLA2 inh 5, PAD4 FP inh -5 and LYPLA1 inh 0.
CC1=CC(=O)c2c(O)ccc(O)c2C1=O was read as Fam108B counter 71*, PME-1 inh 26, RBBP9 inhibitor 16*, LYPLA2 inh 25, PAD4 FP inh 23*, LYPLA1 inh -4, Fam108b confirm 43* and Fam108b ABPP HTS 65*.
For O=[N+]([O-])c1ccccc1/C=C/C=N/Nc1ccc(S(=O)(=O)Nc2ccc(Cl)cc2)cc1[N+](=O)[O-] the results were Fam108B counter 60*, PME-1 inh 40*, RBBP9 inhibitor 4, LYPLA2 inh 12, PAD4 FP inh -2, LYPLA1 inh -10 and Fam108b confirm 12.
`CCC(C)(C)n1nnnc1C(c1ccc(C)cc1)N(Cc1ccco1)Cc1cccs1` (stereo not drawn) gave Fam108B counter 2, PME-1 inh -5, RBBP9 inhibitor -5, LYPLA2 inh 0, PAD4 FP inh 2 and LYPLA1 inh 1.
COc1ccc(C(=O)c2ccc(OC)c3cccc(O)c23)cc1OC was read as Fam108B counter 4, PME-1 inh -2, RBBP9 inhibitor 4, LYPLA2 inh 6, PAD4 FP inh -4 and LYPLA1 inh 0.
Screening COC(=O)c1cc(-c2cccc(OC)c2)c2c(=O)[nH]c(=O)n(C)c2n1 returned Fam108B counter -7, PME-1 inh 15, LYPLA2 inh 9, PAD4 FP inh -1 and LYPLA1 inh 6.
`Cc1c(C(=O)NC2CCC(C)CC2)oc2ccccc12` (stereo not drawn) gave Fam108B counter 4, PME-1 inh 11, LYPLA2 inh 10, PAD4 FP inh -3 and LYPLA1 inh 0.
`CN(CC(=O)Nc1ccc(F)c(F)c1F)C(=O)C1=NN(c2ccccc2)C(=O)CC1` gave PME-1 inh -6, LYPLA2 inh 1, PAD4 FP inh 1 and LYPLA1 inh -1.
For C/C(=N\NC(=O)c1cc2ccccc2cc1O)c1cccs1 the results were Fam108B counter 19*, PME-1 inh -6, LYPLA2 inh 7, PAD4 FP inh -2, LYPLA1 inh -4 and Fam108b confirm -6.
Screening O=C(c1ccc2c(c1)OCCO2)N1CCN(c2ccc([N+](=O)[O-])cc2)CC1 returned Fam108B counter 0, PME-1 inh 4, RBBP9 inhibitor -4, LYPLA2 inh 11, PAD4 FP inh 0 and LYPLA1 inh -1.
Screening Cc1cc(C)c(S(=O)(=O)/N=C2\C=C(NS(=O)(=O)c3ccccc3)C(=O)c3ccccc32)c(C)c1 returned Fam108B counter -4, PME-1 inh -15, LYPLA2 inh -21, PAD4 FP inh -19 and LYPLA1 inh -11.
For COc1ccc(CNC(=O)c2ccc3nccnc3c2)cc1 the results were Fam108B counter 19*, PME-1 inh -1, RBBP9 inhibitor -9, LYPLA2 inh 9, PAD4 FP inh -1, LYPLA1 inh 5 and Fam108b confirm 5.
Screening O=C(N/N=C/c1ccc(-c2ccc(S(=O)(=O)Nc3ncccn3)cc2)o1)c1cc2ccccc2cc1O returned Fam108B counter 24*, PME-1 inh -3, RBBP9 inhibitor -9, LYPLA2 inh -21, PAD4 FP inh -4, LYPLA1 inh -9 and Fam108b confirm 20*.
Screening CCOC(=O)N1CCN(c2cc(NCCC(=O)O)c3c4c(onc24)-c2ccccc2C3=O)CC1 returned Fam108B counter 6, PME-1 inh 16, RBBP9 inhibitor 6, LYPLA2 inh -3, PAD4 FP inh 7 and LYPLA1 inh 2.
COCc1cc(C)nc2sc(C(=O)NCCO)c(-n3cccc3)c12 was read as Fam108B counter 3, PME-1 inh 2, RBBP9 inhibitor -5, LYPLA2 inh 3, PAD4 FP inh 3 and LYPLA1 inh 2.
For Cc1cccc2cc(C#N)c(SCC(=O)NNC(=O)Cc3ccccc3)nc12 the results were Fam108B counter -24, PME-1 inh 0, RBBP9 inhibitor -6, LYPLA2 inh 2, PAD4 FP inh 3 and LYPLA1 inh 1.
